Assay results from ChEMBL document CHEMBL1821567, “Synthesis and glycosidase inhibitory profiles of functionalised morpholines and oxazepanes” (Bioorg Med Chem, 2011).
Active and inactive are the calls of the source. The calls are words filed in the database; no cut-off is given here.

Key:
[1] = Inhibition of alpha-glucosidase
[2] = target: T1, Lysosomal acid glucosylceramidase (Homo sapiens, UniProt P04062); test: Uncompetitive inhibition of human beta-glucosidase by Michaelis-Menten kinetics analysis
T1 sequence (P04062 whole entry): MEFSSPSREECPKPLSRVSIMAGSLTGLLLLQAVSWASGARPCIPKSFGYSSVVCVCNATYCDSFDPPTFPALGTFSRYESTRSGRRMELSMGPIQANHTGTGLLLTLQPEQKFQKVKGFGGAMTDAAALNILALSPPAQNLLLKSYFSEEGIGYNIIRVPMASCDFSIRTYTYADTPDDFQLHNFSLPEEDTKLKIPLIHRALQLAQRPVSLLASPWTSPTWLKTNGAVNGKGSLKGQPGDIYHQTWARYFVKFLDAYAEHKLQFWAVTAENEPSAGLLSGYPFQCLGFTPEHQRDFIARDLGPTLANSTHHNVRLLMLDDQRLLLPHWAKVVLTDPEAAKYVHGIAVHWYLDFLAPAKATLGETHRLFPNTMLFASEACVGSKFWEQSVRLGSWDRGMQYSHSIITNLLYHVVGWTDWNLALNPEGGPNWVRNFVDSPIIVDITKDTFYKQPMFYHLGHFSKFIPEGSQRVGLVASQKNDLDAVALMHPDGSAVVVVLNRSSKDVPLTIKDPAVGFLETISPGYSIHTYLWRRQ

[3] = Inhibition of lysosomal alpha-glucosidase
[4] = Inhibition of lysosomal beta-glucosidase; conditions: concentration not given here
Summary of the method: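 Enzyme and test solution (or water for controls) were pre-incubated at 27 °C for 10–20 min. Substrate was then added and incubated at 27 °C for 10–20 min. The reaction was stopped with glycine solution and absorbance read at 405 nm. Wells were in triplicate with triplicate controls. Results are % inhibition at 1 mg/ml at optimal pH.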

[5] = Inhibition of lysosomal alpha-glucosidase
[6] = target: T2, Beta-galactosidase/Glucosylceramidase (Bos taurus, UniProt Q58D55+Q2KHZ8); test: Inhibition of bovine liver beta-glucosidase/beta-galatosidase
T2 sequence (Q58D55 whole entry): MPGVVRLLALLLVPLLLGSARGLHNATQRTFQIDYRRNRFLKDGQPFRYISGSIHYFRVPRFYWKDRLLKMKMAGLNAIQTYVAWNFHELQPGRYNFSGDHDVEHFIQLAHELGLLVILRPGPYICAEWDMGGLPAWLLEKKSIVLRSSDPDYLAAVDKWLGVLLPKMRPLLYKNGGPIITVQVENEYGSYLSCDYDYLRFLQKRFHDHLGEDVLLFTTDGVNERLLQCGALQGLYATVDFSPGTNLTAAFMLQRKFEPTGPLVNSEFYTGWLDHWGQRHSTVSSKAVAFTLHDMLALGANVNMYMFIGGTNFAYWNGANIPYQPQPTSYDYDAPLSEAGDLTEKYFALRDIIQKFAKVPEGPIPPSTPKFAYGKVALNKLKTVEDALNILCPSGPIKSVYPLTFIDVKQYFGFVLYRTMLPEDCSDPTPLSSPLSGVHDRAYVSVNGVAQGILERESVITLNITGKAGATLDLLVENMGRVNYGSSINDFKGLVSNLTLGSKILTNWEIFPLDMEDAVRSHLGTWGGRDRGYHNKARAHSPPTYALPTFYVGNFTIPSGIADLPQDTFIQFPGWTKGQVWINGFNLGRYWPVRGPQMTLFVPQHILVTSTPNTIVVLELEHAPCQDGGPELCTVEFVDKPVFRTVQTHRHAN
T2 sequence (Q2KHZ8 whole entry): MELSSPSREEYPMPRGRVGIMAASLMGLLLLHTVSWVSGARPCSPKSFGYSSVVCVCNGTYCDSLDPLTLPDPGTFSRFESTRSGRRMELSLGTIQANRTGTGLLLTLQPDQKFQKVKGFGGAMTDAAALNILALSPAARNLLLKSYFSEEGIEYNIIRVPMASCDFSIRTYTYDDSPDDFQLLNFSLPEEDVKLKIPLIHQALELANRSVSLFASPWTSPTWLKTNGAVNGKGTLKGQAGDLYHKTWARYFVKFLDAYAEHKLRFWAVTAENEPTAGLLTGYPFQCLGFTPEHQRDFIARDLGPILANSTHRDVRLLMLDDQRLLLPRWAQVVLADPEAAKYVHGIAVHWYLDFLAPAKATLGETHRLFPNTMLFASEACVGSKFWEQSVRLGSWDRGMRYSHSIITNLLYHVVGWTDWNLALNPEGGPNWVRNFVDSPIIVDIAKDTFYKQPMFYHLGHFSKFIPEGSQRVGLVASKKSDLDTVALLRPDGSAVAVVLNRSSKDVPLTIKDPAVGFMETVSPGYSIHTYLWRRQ

Penicillium decumbens = test: Inhibition of Penicillium decumbens naringinase at 1 mg/ml after 10 to 20 mins
Summary of the method: (§1)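 Enzyme was pre-incubated with test solution at 1 mg/ml, or dH2O for controls, for 10–20 min at 27 °C. Substrate was added and incubation continued for the same time at 27 °C. The reaction was stopped with glycine solution and read at 405 nm. Each sample and control ran in three wells at the enzyme's optimal pH. Values are % inhibition.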

Beta-galactosidase = target: T3, Beta-galactosidase (Bos taurus, UniProt Q58D55); test: Inhibition of bovine kidney beta-D-galactosidase after 10 to 20 mins
T3 sequence (Q58D55 whole entry): T2 sequence (Q58D55 whole entry)
Summary of the method: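 Bovine kidney β-D-galactosidase was pre-incubated with test solution, or dH2O for controls, for 10–20 min at 27 °C. Substrate was added for a further 10–20 min at 27 °C, then glycine solution, and absorbance at 405 nm. Wells were run in triplicate. Ki and inhibition mode came from Lineweaver–Burk double-reciprocal slopes.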

Canavalia ensiformis = test: Inhibition of jack bean alpha-D-mannosidase at 1 mg/ml after 10 to 20 mins; summary of the method: as §1
Bos taurus = organism: Bos taurus; test: Inhibition of bovine kidney N-acetyl-beta-D-glucosaminidase at 1 mg/ml after 10 to 20 mins; summary of the method: as §1
Oryza sativa = test: Inhibition of rice alpha-D-glucosidase at 1 mg/ml after 10 to 20 mins; summary of the method: as §1
[7] = test system: Geobacillus stearothermophilus; test: Inhibition of Bacillus stearothermophilus alpha-D-glucosidase at 1 mg/ml after 10 to 20 mins; summary of the method: as §1
[8] = target: Alpha-galactosidase (Coffea arabica) (UniProt Q42656); test: Inhibition of green coffee beans alpha-D-galactosidase at 1 mg/ml after 10 to 20 mins; summary of the method: as §1
Cellulomonas fimi = test: Inhibition of Cellulomonas fimi beta-D-mannosidase at 1 mg/ml after 10 to 20 mins; summary of the method: as §1
[9] = target: T4, Beta-galactosidase (Bos taurus) (UniProt Q58D55); test: Inhibition of bovine kidney beta-D-galactosidase at 1 mg/ml after 10 to 20 mins; summary of the method: as §1
T4 sequence (whole entry): T2 sequence (Q58D55 whole entry)

Saccharomyces cerevisiae = test: Inhibition of Saccharomyces cerevisiae alpha-D-glucosidase at 1 mg/ml after 10 to 20 mins; summary of the method: as §1
Prunus = test: Inhibition of almond beta-D-glucosidase at 1 mg/ml after 10 to 20 mins; summary of the method: as §1

Alpha-galactosidase (Coffea arabica), sequence (Q42656 16-378 limits assumed): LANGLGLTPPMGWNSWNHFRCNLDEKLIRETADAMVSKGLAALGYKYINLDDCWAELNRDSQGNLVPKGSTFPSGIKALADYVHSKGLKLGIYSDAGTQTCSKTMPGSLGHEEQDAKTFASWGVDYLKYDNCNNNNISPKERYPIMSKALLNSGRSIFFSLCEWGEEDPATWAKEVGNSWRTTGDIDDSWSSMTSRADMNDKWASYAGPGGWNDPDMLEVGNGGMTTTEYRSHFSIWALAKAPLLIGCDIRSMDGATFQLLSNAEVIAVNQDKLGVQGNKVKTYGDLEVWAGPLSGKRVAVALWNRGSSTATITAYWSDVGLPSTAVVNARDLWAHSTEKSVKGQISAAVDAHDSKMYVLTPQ

SMILES: OC[C@H]1CNC[C@@H](O)[C@@H]1O
- INH [1]: 86 µM

SMILES: OCCN1CCOCC1
- Ki [2]: 620 µM

SMILES: O[C@H]1[C@H](O)[C@@H](O)CN2CC[C@H](O)[C@H]12 [CASTANOSPERMINE]
- Ki [3]: 100 nM
- inhibition [4]: 96%
- Ki [5]: 100 nM
- inhibition ([5]; concentration not given here): 100%

SMILES: O[C@@H]1[C@@H](O)[C@H](O)[C@@]2(O)CO[C@H]1N2
- Ki [6]: 45 µM

SMILES: O=C(Nc1ccccc1)N1[C@@H]2OC[C@]1(O)[C@@H](O)[C@@H](O)[C@H]2O
- Ki [6]: 68 µM

SMILES: O[C@@H]1[C@H](O)[C@H](O)[C@@]2(O)CO[C@H]1N2C(=S)Nc1ccccc1
- Ki [6]: 750 µM

SMILES: O[C@@H]1[C@@H](O)[C@H](O)[C@@]2(O)CO[C@H]1N2C(=S)Nc1ccccc1
- Ki [6]: 2.5 µM

SMILES: OCCC(O)CN1CCOCC1 (centres undefined)
- Ki [2]: 640 µM

SMILES: O=C(Nc1ccccc1)N1[C@@H]2OC[C@]1(O)[C@@H](O)[C@H](O)[C@H]2O
- Ki [6]: 30 µM

SMILES: CO[C@@H]1CN(C)C[C@@H](CO)O1
- inhibition (Penicillium decumbens): inactive
- IC50 (Beta-galactosidase): 88.6 µM
- Ki (Beta-galactosidase): 126 µM
- inhibition (Canavalia ensiformis): inactive
- inhibition (Bos taurus): inactive
- inhibition (Oryza sativa): inactive
- inhibition [7]: inactive
- inhibition [8]: inactive
- inhibition (Cellulomonas fimi): inactive
- inhibition [9]: 48%
- inhibition (Saccharomyces cerevisiae): 24%
- inhibition (Prunus): inactive
